Diaphorase act: compounds boosting diaphorase resazurin reduction – biochemical, uHTS, resorufin fluorescence, counter-screen for diaphorase-coupled primary assays, primary screen; Diaphorase/resazurin coupled assay, 16 min; hits give high values; 1 = vehicle wells, 0 = NADH-free wells; activation factor at 20 µM; 190,000 compounds, 0.005% hits; AID 1229, 2008;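 active = diaphorase activity raised at least twofold by the compound at 20 µM; inactive = activation factor below 2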
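System – purified diaphorase enzyme from Clostridium kluyveri · Input – enzyme 0.07 U/mL final · Also added – final NADH 0.114 mM, resazurin 0.1 mM · Measured by – fluorescence of resorufin, 544 nm excitation, 590 nm emission · Timing – 16 min enzyme reaction, ambient temperature · Measure – resorufin increase flagging diaphorase activators or reducers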
NCF1 inh: p47phox/p22phox peptide binding inhibitors, primary screen, biochemical, uHTS, NADPH oxidase regulatory subunit; AID 1274, 2008; fluorescence polarization, 2 h; inhibition, % at 24.7 µM; Neutrophil cytosol factor 1 (Homo sapiens), P14598; 220,000 compounds, 0.53% hits;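 active = inhibition above about 30%, limit read from the data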;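 note: 0% = p47phox with labelled peptide and 100% = labelled peptide alone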
ABCB1 inh: ABCB1 efflux pump inhibitors, primary screen, cell-based, multiplex, flow cytometry, ABCG2 counter-screen; 190,000 compounds, 0.067% hits; ATP-dependent translocase ABCB1 (Homo sapiens), P08183; inhibition, % at 6.6 µM; CCRF-Adr cells, JC-1 efflux; in the data active = inhibition above about 40%;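 note: 0% = vehicle and 100% = reference inhibitor; higher value means more JC-1 retained so stronger ABCB1 efflux block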
HMGR II inh: inhibitors of E. faecalis class II HMGR, primary screen, biochemical, Enterococcus faecalis | HMG-CoA reductase (Enterococcus faecalis, mvaE) | purified E. faecalis HMGR, NADPH absorbance 340 nm kinetic | inhibition, % at 10 µM | 190,000 compounds, 0.41% hits | AID 1066, 2008;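 active = inhibition above a set limit, the median over all tested compounds plus 3 SD, cut at about 9.5% in these data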;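 note: enzyme runs in reverse so mevalonate oxidation gives rising NADPH absorbance; 0% = complete reaction with DMSO and 100% = background rate lacking mevalonate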
ABCG2 inh: ABCG2 efflux pump inhibitors, primary screen, multiplex with ABCB1, IgMXP3 cells, flow cytometry | inhibition, % at 6.6 µM | Broad substrate specificity ATP-binding cassette transporter ABCG2 (Homo sapiens), Q9UNQ0 | JC-1 efflux | 190,000 compounds, 0.1% hits;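 active = inhibition above 80%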;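 note: 0% = DMSO and 100% = nicardipine control wells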
Target sequence (Q9UNQ0 whole entry, looked up): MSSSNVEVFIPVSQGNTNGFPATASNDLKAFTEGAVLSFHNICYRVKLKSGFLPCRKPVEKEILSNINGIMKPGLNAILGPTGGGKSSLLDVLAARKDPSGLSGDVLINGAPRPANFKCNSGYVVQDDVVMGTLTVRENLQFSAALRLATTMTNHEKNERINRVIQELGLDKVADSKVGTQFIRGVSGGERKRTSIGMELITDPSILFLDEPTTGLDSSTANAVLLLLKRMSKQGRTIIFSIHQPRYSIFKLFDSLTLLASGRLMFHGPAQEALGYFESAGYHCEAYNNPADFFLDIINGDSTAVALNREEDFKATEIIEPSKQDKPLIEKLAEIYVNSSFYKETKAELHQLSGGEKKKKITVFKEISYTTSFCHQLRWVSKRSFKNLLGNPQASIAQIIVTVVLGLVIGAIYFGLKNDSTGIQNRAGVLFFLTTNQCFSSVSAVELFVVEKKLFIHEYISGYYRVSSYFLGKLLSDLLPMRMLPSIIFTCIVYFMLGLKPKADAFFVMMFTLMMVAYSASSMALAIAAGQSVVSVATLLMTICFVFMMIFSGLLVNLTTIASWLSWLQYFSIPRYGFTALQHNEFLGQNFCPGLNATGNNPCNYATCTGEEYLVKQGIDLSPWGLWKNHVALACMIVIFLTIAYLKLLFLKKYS
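Test system: ABCG2 IgMXP3 and barcoded ABCB1 CCRF-Adr cell mix; Schedule: cells with compound and JC-1, 10 min at 25 °C, rotating, no wash; Technique: flow cytometry of retained JC-1 fluorescence; Measure: % inhibition of efflux relative to nicardipine and DMSO; Controls: nicardipine high and DMSO low controls.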
Diaph inh CS: diaphorase inhibitors and chemical oxidizers, primary screen, counter-screen for diaphorase-coupled primary assays, biochemical, uHTS, resorufin fluorescence | diaphorase resazurin-to-resorufin fluorescence, NADH, 16 min; bacterial (C. kluyveri) enzyme, not human | inhibition, % at 20 µM | 190,000 compounds, 0.69% hits;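 active = primary screen inhibition at 20 µM above a set limit, cut at about 50% in these data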;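 note: plate controls were DMSO with full reaction for no effect and wells lacking NADH for full effect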
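material = Clostridium kluyveri diaphorase enzyme | amount = 0.14 U/mL diaphorase, enzyme working solution | schedule = incubation 16 min, room temperature | detection = fluorescence of resorufin formed from resazurin, Ex 544/Em 590 nm | benchmarks = positive control minus NADH, DMSO neutral control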
Active calls of the source: *; · = no result shown; + = active, no number. Most compounds without a hit are left out; they make up all but 1.6% or so of the library.

SMILES | Diaphorase act | NCF1 inh | ABCB1 inh | HMGR II inh | ABCG2 inh | Diaph inh CS
CCOC(=O)c1c(C)[nH]c(C(=O)CSc2nnc(Nc3ccccc3F)s2)c1C | 1 | 28 | 0 | 0 | 4 | 4
COc1ccc(/C=C(\C#N)C(=O)Nc2cc(C)c(Cl)cc2OC)cc1O | · | -27 | · | · | · | ·
CN(C)c1nc(-c2cccs2)cc(C(F)(F)F)c1C#N | · | 58* | · | · | · | ·
CC#CCN(CC#CC)S(=O)(=O)c1ccc(S(=O)(=O)N2CCOCC2)cc1 | 0.8 | 194* | 1 | 1 | 3 | 21
COc1cccc(-c2nc(N3CCC(C)CC3)c3ccccc3n2)c1O | 0.7 | -4 | 4 | 0 | 44 | 35
CCN(c1ccccc1)S(=O)(=O)c1ccc(OC)c(NC(=O)CN(C)C)c1 | 0.8 | 2 | 1 | -4 | 15 | 17
COc1ccc(/C=C(/C#N)C(=O)Nc2cc(C)ccc2C)cc1C(=O)O | 1.1 | 163* | 0 | -2 | 0 | -10
CCOc1ccc(NC(=O)CSc2nnc(Cn3cnc([N+](=O)[O-])n3)n2CC)cc1 | 1 | 2 | 1 | -9 | 7 | -3
Cc1cc(C(C)(C)C)ccc1OCCCCN1CCCC1 | 0.9 | -9 | 0 | 2 | 5 | 5
COc1ccc2[nH]c3c4c(ccc3c2c1)C(=O)C=CC4=O | · | 31* | · | · | · | ·
COc1ccccc1N1CSC2=C(C#N)C(c3ccc(SC)cc3)CC(=O)N2C1 (stereo unspecified) | 0.4 | -24 | -1 | -6 | -5 | 65*
Cc1c(C(=O)C(=O)N2c3ccccc3CC2C)c2ccccc2n1C (stereo unspecified) | 0.8 | 41* | 1 | 2 | 6 | 15
CCN(CC)C(=O)c1ccccc1NS(C)(=O)=O | 0.3 | -7 | 0 | -11 | 0 | 74*
COc1ccc(CCNC(=O)c2ccc3c(=O)n(Cc4ccco4)c(=S)[nH]c3c2)cc1OC | 0.5 | -11 | 0 | -2 | 1 | 51*
CCCN1C2CCCC1CC(NC(=S)Nc1cc(C)ccc1C)C2 (stereo unspecified) | 0.9 | -24 | 0 | 3 | -1 | 10
Cc1ccc2c(c1)nnn2C1CCN(C(=O)NCc2ccccc2)CC1 | 1.2 | -15 | 2 | -2 | 11 | -17
Cc1c(C(=O)NCc2ccccn2)sc2nc(-c3ccccc3)cn12 | 0.9 | -1 | 0 | -6 | 1 | 12
CC1CCN(CCCCOc2ccccc2[N+](=O)[O-])CC1 | 0.7 | 1 | 0 | -4 | 1 | 31
CCNCc1ccc(OCc2cccs2)c(OCC)c1 | 1 | -14 | 0 | -1 | 0 | 3
CC1CC(C)CN(CC(=O)Nc2ccc3c(c2)OCCO3)C1 (stereo unspecified) | 0.9 | 32* | 0 | -5 | 0 | 14
COC(=O)c1ccccc1N/C=C1\CCc2c(c(C)nn2-c2ccccn2)C1=O | 0.3 | -29 | 2 | 4 | 9 | 74*
C=CCn1c(SCC(=O)c2[nH]c(C)c(C(=O)OC)c2C)nc2scc(-c3ccc(OC)c(OC)c3)c2c1=O | 0.9 | 36* | 4 | -6 | 17 | 11
Cc1cc(=O)n2cccc(O)c2n1 | 0.4 | -4 | 0 | 7 | 1 | 63*
COc1ccc(CCNC(=O)c2ccc3nc(-c4ccco4)c(-c4ccco4)nc3c2)cc1OC | 0.3 | 9 | 0 | 1 | 1 | 66*
CCN(CC(=O)Nc1ccc(C(=O)OC)cc1)Cc1ccccc1 | 0.6 | -7 | 1 | -2 | 11 | 39
SMILES | Diaphorase act | NCF1 inh | ABCB1 inh | HMGR II inh | ABCG2 inh | Diaph inh CS
Cc1ccc(C(c2nnnn2CS(=O)(=O)c2ccc(C)cc2)N2CCCC2)cc1 (stereo unspecified) | 1.2 | 39* | 4 | -2 | 1 | -18
CC(=O)OCCNc1cc(SCc2ccco2)c2nonc2c1[N+](=O)[O-] | 0.2 | 1 | 2 | 3 | 8 | 77*
COc1cc(NC(=O)C(C)C)ccc1NC(=O)c1ccco1 | 0.8 | 125* | 0 | -5 | 2 | 22
Cc1cc(OC(=O)c2ccc(Cl)cc2Cl)nc(C)n1 | 0.7 | -9 | 1 | -2 | 4 | 27
CC12CC3CC(C)(C1)CC(CN1CCOCC1)(C3)C2 | 1 | 39* | 1 | -2 | 4 | 0
COc1ccc(SN=C2C(C)=CC(=O)C=C2C)cc1 | 0.8 | 38* | 0 | -3 | 1 | 16
Cc1cc(-c2n[nH]c(=S)n2/N=C/c2ccc(Cl)c([N+](=O)[O-])c2)n[nH]1 | 0.8 | -2 | 1 | -6 | 12 | 23
CCOC(=O)N1CCN(c2c(NCCc3ccc(C)cc3)c(=O)c2=O)CC1 | 0.9 | -7 | 0 | -2 | 0 | 12
O=S(=O)(c1ccc2ccccc2c1)N1CCC(c2nc(-c3ccncc3)no2)CC1 | 0.4 | 26 | 1 | -2 | 2 | 57*
COc1ccc(NC(=O)C(NC(C)=O)C(=O)NCc2ccccc2OC)cc1 (stereo unspecified) | 0.9 | -22 | 0 | -4 | 0 | 12
Cc1c(-n2cc(C(=O)O)c(=O)c3cc(F)c(N4CCCC4)c(F)c32)c(=O)n(-c2ccccc2)n1C | 0.8 | · | · | · | · | 18
COc1cc(NC(=O)COC(=O)CC(C)(C)C)c(C)cc1[N+](=O)[O-] | 0.9 | -6 | 1 | -1 | 8 | 15
COCCNC(=S)Nc1ccc(Cl)c(Cl)c1 | 0.9 | -3 | -1 | 4 | 6 | 6
COc1ccc(OC)c(NC(=O)C(=O)NCCC2=CCCCC2)c1 | 0.8 | -6 | 6 | -1 | 34 | 21
COc1ccc(N2C(=O)CCC(C(=O)NCCN3CCOCC3)C2c2ccc(OC)c(OC)c2)cc1 (stereo unspecified) | 0.8 | -12 | 0 | -7 | 3 | 16
Cc1[nH]n(-c2ccccc2)c(=S)c1C=Nc1ccc([N+](=O)[O-])cc1 | 0.7 | 87* | -8 | -1 | -8 | 28
COc1ccc(CNc2cc(NCCCO)c([N+](=O)[O-])c3nonc23)cc1 | 0.4 | -1 | 0 | 0 | 5 | 61*
O=C(Nc1ccc(N2CCCCC2)cc1)c1cccnc1Cl | 0.9 | 57* | 0 | 2 | 1 | 14

High-throughput results (PubChem BioAssay)
